Reference: article PMC7396963 (Journal of pharmaceutical and biomedical analysis, 2018)
Read-outs that look alike come from different tables or passages of the source.

Columns and labels:
[1] = Glucuronidation kinetics of NBIF in HLM; format: in vitro ADME, human
How it was run: (§1)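 Incubation in 50 mM Tris-HCl (pH 7.4) with 4.0 mM MgCl2, 22 μg/mL alamethicin, 4.4 mM saccharolactone and 3.5 mM UDPGA. Enzyme source is recombinant UGT or pooled liver or intestinal microsomes, as the line states. Test compound 0.16–80 μM, 1 h. Ice-cold acetonitrile stop, centrifugation, UHPLC/Q-TOF-MS semi-quantification of glucuronides. Minus-UDPGA control. Triplicate. Michaelis-Menten or substrate-inhibition model chosen by Eadie-Hofstee plot; CLint = Vmax/Km.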

[2] = Glucuronidation kinetics of NBIF in RLM; format: in vitro ADME, rats; conditions: glucuronide formation from NBIF, UDPGA-supplemented RLM
How it was run: as §1

[3] = Glucuronidation kinetics of NBIF in MkLM; format: in vitro ADME, monkeys; conditions: glucuronide formation from NBIF, UDPGA-supplemented MkLM
How it was run: as §1

[4] = Glucuronidation kinetics of NBIF in MLM; format: in vitro ADME, mice; conditions: glucuronide formation from NBIF, UDPGA-supplemented MLM
How it was run: as §1

UGT1A8 = target: T1, UGT1A8 (Homo sapiens, UniProt Q9HAW9); assay: Glucuronidation kinetics of NBIF by recombinant UGT1A8; format: in vitro ADME; conditions: glucuronide formation from NBIF
T1 sequence (Q9HAW9 26-530): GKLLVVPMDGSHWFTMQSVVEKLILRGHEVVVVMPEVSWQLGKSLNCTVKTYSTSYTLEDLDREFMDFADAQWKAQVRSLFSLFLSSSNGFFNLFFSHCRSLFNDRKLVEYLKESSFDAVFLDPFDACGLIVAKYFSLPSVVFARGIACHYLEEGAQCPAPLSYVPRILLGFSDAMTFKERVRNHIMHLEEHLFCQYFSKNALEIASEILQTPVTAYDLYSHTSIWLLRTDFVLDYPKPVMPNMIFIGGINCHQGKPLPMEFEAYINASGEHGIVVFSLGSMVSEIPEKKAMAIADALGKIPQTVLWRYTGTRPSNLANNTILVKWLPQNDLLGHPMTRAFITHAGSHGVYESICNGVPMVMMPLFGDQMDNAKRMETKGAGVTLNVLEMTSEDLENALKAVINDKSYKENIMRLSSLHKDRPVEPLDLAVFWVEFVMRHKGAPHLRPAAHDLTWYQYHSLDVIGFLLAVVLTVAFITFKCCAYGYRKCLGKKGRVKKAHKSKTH
How it was run: as §1

[5] = Glucuronidation kinetics of NBIF in DLM; format: in vitro ADME, dogs; conditions: glucuronide formation from NBIF, UDPGA-supplemented DLM
How it was run: as §1

UGT1A7 = target: T2, UGT1A7 (Homo sapiens, UniProt Q9HAW7); assay: Glucuronidation kinetics of NBIF by recombinant UGT1A7; format: in vitro ADME; conditions: glucuronide formation from NBIF
T2 sequence (Q9HAW7 26-530): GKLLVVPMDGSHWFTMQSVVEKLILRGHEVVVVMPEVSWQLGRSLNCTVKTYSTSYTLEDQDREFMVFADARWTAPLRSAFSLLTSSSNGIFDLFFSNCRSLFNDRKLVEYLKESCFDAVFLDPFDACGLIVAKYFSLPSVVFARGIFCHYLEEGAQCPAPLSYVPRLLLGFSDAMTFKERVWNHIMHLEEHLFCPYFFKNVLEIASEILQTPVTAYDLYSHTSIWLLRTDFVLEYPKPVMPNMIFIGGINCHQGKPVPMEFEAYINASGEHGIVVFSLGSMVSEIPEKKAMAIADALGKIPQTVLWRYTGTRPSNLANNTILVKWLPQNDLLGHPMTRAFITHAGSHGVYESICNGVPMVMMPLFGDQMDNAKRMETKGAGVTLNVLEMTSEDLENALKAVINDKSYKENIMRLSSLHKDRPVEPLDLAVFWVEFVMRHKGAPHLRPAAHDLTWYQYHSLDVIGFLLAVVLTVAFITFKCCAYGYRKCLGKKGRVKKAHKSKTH
How it was run: as §1

UGT1A9 = target: T3, UGT1A9 (Homo sapiens, UniProt O60656); assay: Glucuronidation kinetics of NBIF by recombinant UGT1A9; format: in vitro ADME; conditions: for Vmax: glucuronide formation from NBIF, recombinant UGT1A9
T3 sequence (O60656 26-530): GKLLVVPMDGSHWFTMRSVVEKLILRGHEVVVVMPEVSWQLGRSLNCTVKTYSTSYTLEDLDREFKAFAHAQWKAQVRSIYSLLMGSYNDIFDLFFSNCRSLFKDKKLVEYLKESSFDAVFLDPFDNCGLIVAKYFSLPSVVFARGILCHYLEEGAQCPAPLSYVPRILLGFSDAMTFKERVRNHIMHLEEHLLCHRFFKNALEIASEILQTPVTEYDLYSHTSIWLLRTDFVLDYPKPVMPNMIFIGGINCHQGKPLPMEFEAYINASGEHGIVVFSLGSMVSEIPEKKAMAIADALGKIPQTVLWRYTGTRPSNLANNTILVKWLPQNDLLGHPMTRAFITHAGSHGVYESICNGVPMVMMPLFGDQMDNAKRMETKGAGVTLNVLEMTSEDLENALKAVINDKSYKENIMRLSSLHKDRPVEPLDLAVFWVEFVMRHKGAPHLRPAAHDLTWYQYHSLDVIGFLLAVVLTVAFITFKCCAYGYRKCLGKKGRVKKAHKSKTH
How it was run: as §1

[6] = Glucuronidation kinetics of NBIF in RaLM; format: in vitro ADME, rabbits; conditions: glucuronide formation from NBIF, UDPGA-supplemented RaLM
How it was run: as §1

[7] = Glucuronidation kinetics of NBIF in HIM; format: in vitro ADME, human; conditions: glucuronide formation from NBIF, UDPGA-supplemented HIM
How it was run: as §1

UGT1A1 = target: T4, UGT1A1 (Homo sapiens, UniProt P22309); assay: Glucuronidation kinetics of NBIF by recombinant UGT1A1; format: in vitro ADME; conditions: glucuronide formation from NBIF
T4 sequence (P22309 26-533): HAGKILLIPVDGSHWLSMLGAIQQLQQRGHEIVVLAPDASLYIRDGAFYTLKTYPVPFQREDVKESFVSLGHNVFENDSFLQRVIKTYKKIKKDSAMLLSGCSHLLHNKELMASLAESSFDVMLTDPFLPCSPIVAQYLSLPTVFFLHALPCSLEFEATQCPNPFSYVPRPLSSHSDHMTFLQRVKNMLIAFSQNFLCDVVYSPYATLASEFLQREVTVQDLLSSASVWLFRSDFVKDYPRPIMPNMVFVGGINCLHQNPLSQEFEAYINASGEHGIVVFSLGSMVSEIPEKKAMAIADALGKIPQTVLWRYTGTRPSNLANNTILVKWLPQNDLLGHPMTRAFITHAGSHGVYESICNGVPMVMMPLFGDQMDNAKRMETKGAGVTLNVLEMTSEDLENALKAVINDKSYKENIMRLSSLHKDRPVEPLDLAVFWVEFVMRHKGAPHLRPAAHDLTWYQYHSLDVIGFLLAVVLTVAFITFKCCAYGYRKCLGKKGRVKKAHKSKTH
How it was run: as §1

[8] = inhibitory effect on HLM; cited from earlier work
[9] = system: UDP-glucuronosyltransferase 1A1 (UGT1A1); conditions: inhibitory effect on UGT1A1; cited from earlier work
α-glucosidase = α-glucosidase inhibitory activities; cited from earlier work
[10] = Species difference analysis of NBIF metabolism; format: in vitro ADME; conditions: CLint, HLM versus animal liver microsomes
How it was run: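 CLint values (Vmax/Km from model fits) for oxidation and glucuronidation come from pooled human liver microsomes and from monkey, rat, mouse, dog and rabbit liver microsomes. Each was incubated with test compound at 0.16–80 μM, using NADPH-supplemented oxidation or UDPGA/alamethicin glucuronidation conditions. Metabolites were measured by UHPLC/Q-TOF-MS in triplicate.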

[11] = target: human monoamine oxidase-A; conditions: cited from earlier work
human carboxylesterase 2 = conditions: cited from earlier work
[12] = target: human monoamine oxidase-B; conditions: cited from earlier work
platelet aggregation = conditions: inhibition of platelet aggregation; cited from earlier work
[13] = glucuronidation; cited from earlier work
[14] = glucuronidation; cited from earlier work; remark: listed apart in the source
[15] = glucuronide formation from NBIF, UDPGA-supplemented HLM

| Compound | Ki [2] | Ki [4] | Vmax (UGT1A8) | Ki (UGT1A7) | Vmax (UGT1A7) | Vmax (UGT1A9) | Ki (UGT1A1) | Vmax (UGT1A1) | Vmax [1, 15] | Vmax [2] | Vmax [3] | Vmax [4] | Vmax [5] | Vmax [6] | Vmax [7] | further results |
| --- | --- | --- | --- | --- | --- | --- | --- | --- | --- | --- | --- | --- | --- | --- | --- | --- |
| CC(C)=CCc1cc(-c2coc3cc(O)ccc3c2=O)ccc1O [NBIF, Neobavaisoflavone] |  |  |  |  |  |  |  |  |  |  |  |  |  |  |  | microsomal CLint ([1]; human, human liver microsomes (HLM) and HIM, pH 7.4): 60 to 949 µL/min/mg; IC50 [8]: 2.25 µM; IC50 [9]: 2.42 µM; IC50 (α-glucosidase): 27.7 µM; species differences in glucuronidation [10]: approximately 2.3 fold; species differences in the phase I metabolism [10]: approximately 16.1 fold; IC50 [11]: 66.5 µM; microsomal CLint (UGT1A9; human, recombinant UGT1A9, pH 7.4): 1070 µL/min/mg; IC50 (human carboxylesterase 2): 6.39 µM; IC50 [12]: 77.3 µM; IC50 (platelet aggregation): 2.5 µM |
| COc1ccc(-c2oc3c(CC=C(C)C)c(O)cc(O)c3c(=O)c2O)cc1 [icaritin] |  |  |  |  |  |  |  |  |  |  |  |  |  |  |  | CLint values [13]: more than 270 μL/min/mg |
| COc1ccc(-c2oc3c(CCC(C)(C)O)c(O)cc(O)c3c(=O)c2O)cc1 [wushanicaritin] |  |  |  |  |  |  |  |  |  |  |  |  |  |  |  | CLint values [14]: > 160 µL/min/mg |

Second part, led by results:

| Ki [2] | Ki [4] | Vmax (UGT1A8) | Ki (UGT1A7) | Vmax (UGT1A7) | Vmax (UGT1A9) | Ki (UGT1A1) | Vmax (UGT1A1) | Compound | Vmax [1, 15] | Vmax [2] | Vmax [3] | Vmax [4] | Vmax [5] | Vmax [6] | Vmax [7] | further results |
| --- | --- | --- | --- | --- | --- | --- | --- | --- | --- | --- | --- | --- | --- | --- | --- | --- |
| 24.73 ± 4.75 µM | 38.19 ± 10.18 µM | 419.1 ± 18.69 pmol/min/mg | 61.82 ± 13.5 µM | 11.93 ± 0.55 pmol/min/mg | 70.01 ± 1.37 pmol/min/mg | 291.1 ± 100.1 µM | 912.4 ± 49.36 pmol/min/mg | CC(C)=CCc1cc(-c2coc3cc(O[C@@H]4O[C@H](C(=O)O)[C@@H](O)[C@H](O)[C@H]4O)ccc3c2=O)ccc1O [G1, NBIF-7-O-glucuronide] | 1788.0 ± 203.6 pmol/min/mg | 2490.0 ± 249.5 pmol/min/mg | 4129.0 ± 182.8 pmol/min/mg | 3589.0 ± 432.9 pmol/min/mg | 1807.0 ± 48.14 pmol/min/mg | 3006.0 ± 103.8 pmol/min/mg | 409.3 ± 18.9 pmol/min/mg | Ki [1, 15]: 48.45 ± 13.86 µM |
| 9.09 ± 1.82 µM | 31.68 ± 9.16 µM | 147.0 ± 6.84 pmol/min/mg | 154.5 ± 44.85 µM | 135.3 ± 4.36 pmol/min/mg | 805.9 ± 17.46 pmol/min/mg | 401.2 ± 135.7 µM | 48.33 ± 1.59 pmol/min/mg | CC(C)=CCc1cc(-c2coc3cc(O)ccc3c2=O)ccc1O[C@@H]1O[C@H](C(=O)O)[C@@H](O)[C@H](O)[C@H]1O [G2, NBIF-4′-O-glucuronide] | 919.1 ± 20.23 pmol/min/mg | 826.6 ± 99.48 pmol/min/mg | 7072.0 ± 228.4 pmol/min/mg | 3878.0 ± 563.1 pmol/min/mg | 3363.0 ± 85.47 pmol/min/mg | 3411.0 ± 155.5 pmol/min/mg | 8655.0 ± 1021.0 pmol/min/mg | Ki [7]: 33.32 ± 7.95 µM |
